Inhibition in vivo and Activity data for three molecules are collected here from ChEMBL document CHEMBL1147958, “Evaluation of the anti-inflammatory and anti-nociceptive activities of novel synthesized melatonin analogues” (2007).

Assay [1] relates to Rattus norvegicus. Nature of the assay: […] in Sprague-Dawley rat assessed as inhibition of indomethacin-induced gastric lesions severity at 4 mg/kg, sc. It counts as functional. The settings on record: Stomach, route subcutaneous. In a few lines:
(§1)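 Sprague-Dawley rats (120–130 g, food and water ad libitum) got indomethacin 20 mg/kg s.c. to induce gastric mucosal damage, with the test agent given s.c. at the time of indomethacin injection. Rats were killed 24 h later. Stomachs were opened along the greater curvature, rinsed with saline, and lesions counted and severity-scored on a previously described scale. Results are % decrease versus the indomethacin control.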

Assay [2] has as its system Rattus norvegicus. Nature of the assay: Inhibition of carrageenan-induced paw oedema in Sprague-Dawley rat at 4 mg/kg, sc after 1 hr. It counts as functional. The settings on record: read-out: Inhibition, route subcutaneous. In a few lines: (§2)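 Rats (n = 6/group) got the test agent s.c. (0.5 mL) as a 30 min pretreatment. Oedema was induced by sub-plantar 1% lambda-carrageenan in saline into the right hind paw, with saline in the contralateral paw. Paw volume was measured by plethysmometer before injection and at 1, 2, 3 and 4 h, and expressed as % change from pre-drug values.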

For assay [3], the system named is Rattus norvegicus. Nature of the assay: […] in Sprague-Dawley rat assessed as inhibition of number of indomethacin-induced gastric lesions at 4 mg/kg, sc. The class given is functional. The following applies: Stomach, route subcutaneous. In a few lines:
as §1

In assay [4] the test system is Rattus norvegicus. Nature of the assay: Inhibition of carrageenan-induced paw oedema in Sprague-Dawley rat at 4 mg/kg, sc after 4 hrs. The class given is functional. The following applies: read-out: Inhibition, route subcutaneous. In a few lines: as §2
In assay [5] the test system is Rattus norvegicus. Nature of the assay: Inhibition of carrageenan-induced paw oedema in Sprague-Dawley rat at 4 mg/kg, sc after 2 hrs. The settings on record: read-out: Inhibition, route subcutaneous. It counts as functional. In a few lines:
as §2
For orientation: The carrageenan paw model is a standard test of acute inflammation.

Assay [6] has as its system Rattus norvegicus. Nature of the assay: Antinociceptive activity in Sprague-Dawley rat at 4 mg/kg, sc assessed as increase in latency time after 1 hr by hot plate method. The class given is functional. The following applies: route subcutaneous. In a few lines: (§3)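 Rats (n = 6/group) were dosed s.c. 30 min before testing on a hot-plate held at 52 °C, 30 s cut-off. Reaction latency was read at 1 and 2 h and expressed as % increase over each group's pre-drug basal latency, with indomethacin as the reference control. Groups were compared by ANOVA and Duncan's test.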
In general terms: In hot-plate and tail-flick tests a longer latency is read as antinociception.

Assay [7] has as its system Mus musculus. Nature of the assay: Antinociceptive activity in Swiss Albino mouse assessed as inhibition of acetic acid-induced writhes per 30 min at 4 mg/kg, sc. The following applies: 0.5 h, read-out: Inhibition.
Assay [8] relates to Rattus norvegicus. Nature of the assay: Inhibition of carrageenan-induced paw oedema in Sprague-Dawley rat at 4 mg/kg, sc after 3 hrs. The settings on record: read-out: Inhibition, route subcutaneous. It counts as functional. Put shortly:
as §2

Assay [9] deals with Rattus norvegicus. Nature of the assay: Antinociceptive activity in Sprague-Dawley rat at 4 mg/kg, sc assessed as increase in latency time after 2 hrs by hot plate method. It counts as functional. The settings on record: route subcutaneous. Put shortly: as §3
For assay [10], the system named is Mus musculus. Nature of the assay: Antinociceptive activity in Swiss Albino mouse assessed as inhibition of acetic acid-induced writhes per 30 min at 5.16 mg/kg, sc. The settings on record: 0.5 h, read-out: Inhibition.
The test system of assay [11] is Rattus norvegicus. Nature of the assay: Inhibition of carrageenan-induced paw oedema in Sprague-Dawley rat at 5.16 mg/kg, sc after 4 hrs. The class given is functional. The settings on record: route subcutaneous. Put shortly: as §2
Assay [12] has as its system Rattus norvegicus. Nature of the assay: […] in Sprague-Dawley rat assessed as inhibition of indomethacin-induced gastric lesions severity at 5.16 mg/kg, sc. The class given is functional. The following applies: Stomach, route subcutaneous. In a few lines:
as §1

For assay [13], the system named is Rattus norvegicus. Nature of the assay: Inhibition of carrageenan-induced paw oedema in Sprague-Dawley rat at 5.16 mg/kg, sc after 3 hrs. The class given is functional. The following applies: read-out: Inhibition, route subcutaneous. In a few lines: as §2
The test system of assay [14] is Rattus norvegicus. Nature of the assay: Antinociceptive activity in Sprague-Dawley rat at 5.16 mg/kg, sc assessed as increase in latency time after 2 hrs by hot plate method. The settings on record: route subcutaneous. It counts as functional. In a few lines:
as §3

The subject of assay [15] is Rattus norvegicus. Nature of the assay: Antinociceptive activity in Sprague-Dawley rat at 5.16 mg/kg, sc assessed as increase in latency time after 1 hr by hot plate method. It counts as functional. The following applies: route subcutaneous. Put shortly: as §3
Assay [16] deals with Rattus norvegicus. Nature of the assay: Inhibition of carrageenan-induced paw oedema in Sprague-Dawley rat at 5.16 mg/kg, sc after 2 hrs. It counts as functional. The settings on record: route subcutaneous. Put shortly:
as §2

Assay [17] relates to Rattus norvegicus. Nature of the assay: Inhibition of carrageenan-induced paw oedema in Sprague-Dawley rat at 5.16 mg/kg, sc after 1 hr. It counts as functional. The following applies: read-out: Inhibition, route subcutaneous. In a few lines: as §2
In assay [18] the test system is Rattus norvegicus. Nature of the assay: Antinociceptive activity in Sprague-Dawley rat assessed as inhibition of number of indomethacin-induced gastric lesions at 5.16 mg/kg, sc. The class given is functional. The settings on record: Stomach, route subcutaneous. In a few lines: as §1
Assay [19] relates to Rattus norvegicus. Nature of the assay: Antinociceptive activity in Sprague-Dawley rat assessed as inhibition of number of indomethacin-induced gastric lesions at 5.13 mg/kg, sc. It counts as functional. The following applies: Stomach, route subcutaneous. In a few lines:
as §1

The test system of assay [20] is Rattus norvegicus. Nature of the assay: Antinociceptive activity in Sprague-Dawley rat at 5.13 mg/kg, sc assessed as increase in latency time after 2 hrs by hot plate method. It counts as functional. The following applies: route subcutaneous. In a few lines: as §3
Assay [21] has as its system Rattus norvegicus. Nature of the assay: Antinociceptive activity in Sprague-Dawley rat at 5.13 mg/kg, sc assessed as increase in latency time after 1 hr by hot plate method. The following applies: route subcutaneous. The class given is functional. Put shortly: as §3
Assay [22] has as its system Rattus norvegicus. Nature of the assay: Inhibition of carrageenan-induced paw oedema in Sprague-Dawley rat at 5.13 mg/kg, sc after 1 hr. The class given is functional. The settings on record: read-out: Inhibition, route subcutaneous. In a few lines:
as §2

Assay [23] relates to Rattus norvegicus. Nature of the assay: Inhibition of carrageenan-induced paw oedema in Sprague-Dawley rat at 5.13 mg/kg, sc after 3 hrs. The settings on record: read-out: Inhibition, route subcutaneous. The class given is functional. In a few lines:
as §2

Assay [24] concerns Rattus norvegicus. Nature of the assay: Inhibition of carrageenan-induced paw oedema in Sprague-Dawley rat at 5.13 mg/kg, sc after 4 hrs. It counts as functional. The following applies: read-out: Inhibition, route subcutaneous. In a few lines: as §2
Assay [25] has as its system Rattus norvegicus. Nature of the assay: […] in Sprague-Dawley rat assessed as inhibition of indomethacin-induced gastric lesions severity at 5.13 mg/kg, sc. The class given is functional. The following applies: Stomach, route subcutaneous. In a few lines:
as §1

In assay [26] the test system is Mus musculus. Nature of the assay: Antinociceptive activity in Swiss Albino mouse assessed as inhibition of acetic acid-induced writhes per 30 min at 5.13 mg/kg, sc. The following applies: 0.5 h, read-out: Inhibition.
In assay [27] the test system is Rattus norvegicus. Nature of the assay: Inhibition of carrageenan-induced paw oedema in Sprague-Dawley rat at 5.13 mg/kg, sc after 2 hrs. It counts as functional. The settings on record: read-out: Inhibition, route subcutaneous. In a few lines: as §2

Turning to `COc1ccc2[nH]cc(CCNC(C)=O)c2c1` [MELATONIN], the inhibition in vivo at 4 mg/kg was determined as 69% in the assay with Rattus norvegicus [1]; 50.8% in the assay with Rattus norvegicus [2]; 56.3% with Rattus norvegicus [3]; 30% in the assay on Rattus norvegicus [4]; 50.1% in the assay on Rattus norvegicus [5]; 55.6% with Mus musculus [7]. In the assay with Rattus norvegicus [8], the inhibition in vivo at 4 mg/kg was determined as 44.4%. Also, the results for the Activity in the assay on Rattus norvegicus [6] and with Rattus norvegicus [9] were 39.7% and 96%, respectively.

As to `COc1ccc2c(c1)c(CCNC(C)=O)c1n2C(=O)CC1=O`, the inhibition in vivo at 5.16 mg/kg is 24.4% with Mus musculus [10]; -27.1% in the assay with Rattus norvegicus [11]; 54.8% in the assay on Rattus norvegicus [12]; 30% in the assay with Rattus norvegicus [13]; -35.7% with Rattus norvegicus [16]; 42.9% with Rattus norvegicus [17]. For the same molecule, the inhibition in vivo at 5.16 mg/kg in the assay with Rattus norvegicus [18] came to 43.5%. Besides, the Activity in the assay with Rattus norvegicus [14] was determined as 132.3%; with Rattus norvegicus [15], 103.6%.

For the molecule `COc1ccc2c(c1)c(CCNC(C)=O)c1n2C(=O)C=C1C`, the inhibition in vivo at 5.13 mg/kg with Rattus norvegicus [19] worked out at 72.6%; with Rattus norvegicus [22], 67.3%; in the assay on Rattus norvegicus [23] it was 43%; in the assay with Rattus norvegicus [24], 28.8%; in the assay on Rattus norvegicus [25], 82.6%; with Mus musculus [26], 68.7%. Also, the inhibition in vivo at 5.13 mg/kg in the assay with Rattus norvegicus [27] came to 59.4%. Further, the Activity in the assay with Rattus norvegicus [20] worked out at 144.6%; with Rattus norvegicus [21], 116.6%.
